Assay results from ChEMBL document CHEMBL4831479, “Discovery of Novel Thiophene-arylamide Derivatives as DprE1 Inhibitors with Potent Antimycobacterial Activities” (J Med Chem, 2021).
Converted amounts (≈) assume the structure as drawn.

Experiments:
[1] = test system: Mycobacterium tuberculosis; assay: Antitubercular activity against Mycobacterium tuberculosis H37Rv assessed as bacterial growth inhibition incubated for 7 days by microplate Alamar blue assay; assay type: functional; settings: 168 h, time 7 day
In short: (§1)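 MABA: H37Rv or clinical isolates grown to late log phase in 7H9 with 0.2% glycerol, 0.05% Tween 80, 10% ADC; washed, filtered 8 μm, frozen. 2 × 10⁵ CFU per well with twofold compound dilutions, 37 °C; day 7 Tween 80 plus Alamar blue, 16–24 h more, fluorescence ex 530/em 590. MIC = lowest concentration giving ≥90% fluorescence reduction versus bacterium-only controls; RFP, INH, TCA1 controls.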

[2] = Selectivity index, ratio of IC50 for African green monkey Vero cells to MIC for antitubercular activity against Mycobacterium tuberculosis H37Rv; assay type: toxicity; settings: read-out: Selectivity Index
[3] = test system: Mycobacterium tuberculosis; assay: Antimycobacterial activity against Mycobacterium tuberculosis H37Rv infected in mouse J774.1 cells assessed as change in bacterial colony forming units at 10 ug/ml incubated for 3 days; assay type: functional; settings: dose 10 µg/ml; time 3 day
In short: (§2)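 Mouse J774A.1 macrophages infected with M. tuberculosis H37Rv, treated 3 days at final 10 or 5 μg/mL; rifampicin control at 5 μg/mL. Intracellular log10 CFU counted; Δlog10 CFU = untreated minus treated. Triplicate, at least three separate experiments.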

[4] = test system: Mycobacterium tuberculosis; assay: Antimycobacterial activity against Mycobacterium tuberculosis H37Rv infected in mouse J774.1 cells assessed as reduction in bacterial colony forming units at 10 ug/ml incubated for 3 days (reference value: 5.52 +/- 0.18 log10CFU); assay type: functional; settings: dose 10 µg/ml; time 3 day; in short: as §2
[5] = target: T1, Decaprenylphosphoryl-beta-D-ribose oxidase (Mycobacterium tuberculosis (strain ATCC 25618 / H37Rv)) (UniProt P9WJF1); assay: Non-covalent inhibition of DprE1 in Mycobacterium tuberculosis H37Rv measured after 7 days by microplate Alamar blue assay; settings: time 7.0 day; in short: as §1
T1 sequence (whole entry): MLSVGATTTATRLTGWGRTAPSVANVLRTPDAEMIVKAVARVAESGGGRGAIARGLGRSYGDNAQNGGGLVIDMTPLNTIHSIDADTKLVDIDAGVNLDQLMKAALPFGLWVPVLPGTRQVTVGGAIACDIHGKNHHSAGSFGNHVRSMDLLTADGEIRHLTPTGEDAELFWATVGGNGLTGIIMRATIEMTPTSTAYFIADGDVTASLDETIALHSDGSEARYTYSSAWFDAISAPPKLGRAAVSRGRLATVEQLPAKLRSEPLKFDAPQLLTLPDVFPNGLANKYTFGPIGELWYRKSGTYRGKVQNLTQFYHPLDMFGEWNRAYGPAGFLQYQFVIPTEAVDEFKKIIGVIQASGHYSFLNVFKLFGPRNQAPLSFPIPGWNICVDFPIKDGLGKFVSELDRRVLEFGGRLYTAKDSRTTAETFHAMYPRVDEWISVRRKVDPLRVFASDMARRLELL

[6] = test system: HepG2; assay: Cytotoxicity against human HepG2 cells assessed as reduction in cell viability measured after 48 hrs by MTT assay; assay type: cell-based; settings: HepG2, 48 h
In short: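 Threefold serial dilutions gave final concentrations of 64 to 0.26 μg/mL. After 48 h at 37 °C, monolayers were washed with warm HBSS and given fresh medium plus MTT for 4 h. Absorbance was read at 492 nm. IC₅₀ is the concentration giving 50% growth inhibition versus the untreated control.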

[7] = test system: Mycobacterium tuberculosis; assay: Antimycobacterial activity against Mycobacterium tuberculosis H37Rv infected in mouse J774.1 cells assessed as change in bacterial colony forming units at 5 ug/ml incubated for 3 days; assay type: functional; settings: dose 5 µg/ml; time 3 day; in short: as §2
[8] = test system: Mycobacterium tuberculosis; assay: Antimycobacterial activity against Mycobacterium tuberculosis H37Rv infected in mouse J774.1 cells assessed as reduction in bacterial colony forming units at 5 ug/ml incubated for 3 days (reference value: 5.52 +/- 0.18 log10CFU); assay type: functional; settings: dose 5 µg/ml; time 3 day; in short: as §2
[9] = Stability in mouse hepatocytes assessed as parent compound remaining at 1 uM measured after 30 mins by LC-MS/MS analysis; assay type: ADME, cell-based, Hepatocyte; settings: 0.5 h
In short: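 Hepatocytes from male mice; metabolic stability measured as the amount of parent compound remaining. Concentrations after 30 min incubation were normalized to those at time zero.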

Row | Compound | MIC [1] [µg/mL] | selectivity ratio [2] | Activity [3] [deltalog10CFU] | Activity [4] [log10CFU] | Activity [7] [deltalog10CFU] | Activity [8] [log10CFU] | further results
1 | COC(=O)C1CCN(C(=O)c2ccsc2NC(=O)c2ccc(C(=O)N3CCCCC3)cc2)CC1 | > 32 |  |  |  |  |  | 
2 | Cc1ccnc(NC(=O)c2ccsc2NC(=O)c2ccc(C(=O)N3CCCCC3)cc2)n1 | 0.03 (≈ 0.0667 µM) | > 27 |  |  |  |  | 
3 | Cc1cnc(NC(=O)c2ccsc2NC(=O)c2ccc(C(=O)N3CCCCC3)cc2)s1 | 0.19 (≈ 0.418 µM) |  |  |  |  |  | 
4 | Cc1cccc(NC(=O)c2ccsc2NC(=O)c2ccc(C(=O)N3CCCCC3)cc2)n1 | 15.5 (≈ 34.6 µM) |  |  |  |  |  | 
5 | Cc1ccnc(NC(=O)c2ccsc2NC(=O)c2ccc(C(=O)N3CCCCC3)c(F)c2)n1 | > 32 |  |  |  |  |  | 
6 | COC(=O)NC(=O)c1ccsc1NC(=O)c1ccc(C(=O)N2CCCCC2)cc1 | > 32 |  | 0.75 | 4.77 | 0.46 | 5.06 | MIC [5]: 0.12 µg/mL (≈ 0.289 µM); IC50 [6]: > 64 µg/mL
7 | CCOC(=O)NC(=O)c1ccsc1NC(=O)c1coc(C(=O)N2CCCCC2)c1 | 37 (≈ 88.2 µM) |  |  |  |  |  | 
8 | CCCNC(=O)c1ccc(C(=O)Nc2sccc2C(=O)NC(=O)OCC)cc1 |  | > 320 |  |  |  |  | 
9 | COC(=O)NC(=O)c1ccsc1NC(=O)c1ccc(C(=O)N2CCCCC2)c(F)c1 | 1.94 (≈ 4.48 µM) |  | 0.93 | 4.59 | 0.77 | 4.75 | IC50 [6]: > 64 µg/mL
10 | CCOC(=O)NC(=O)c1ccsc1NC(=O)c1ccc(C(=O)N2CCCCC2)s1 |  | > 457 |  |  |  |  | IC50 [6]: > 64 µg/mL
11 | CCOC(=O)NC(=O)c1ccsc1NC(=O)c1ccc(C(=O)N2CCCCC2)c(F)c1 |  | > 4000 | 1.34 | 4.18 | 1.11 | 4.41 | IC50 [6]: > 64 µg/mL
12 | CCNC(=O)NC(=O)c1ccsc1NC(=O)c1ccc(C(=O)N2CCCCC2)cc1 | 0.47 (≈ 1.1 µM) |  |  |  |  |  | 
13 | CCOC(=O)NC(=O)c1ccsc1NC(=O)c1cc(C(=O)N2CCCCC2)c[nH]1 | 137 (≈ 327 µM) |  |  |  |  |  | 
14 | CCOC(=O)NC(=O)c1ccsc1NC(=O)c1ccc(C(=O)NC2CCC(C)(C)CC2)cc1 | 0.04 (≈ 0.0848 µM) |  |  |  |  |  | 
15 | NC(=O)c1ccsc1NC(=O)c1ccc(C(=O)N2CCCCC2)cc1 | 0.2 (≈ 0.56 µM) |  |  |  |  |  | 
16 | O=C(Nc1sccc1C(=O)Nc1nccc(C(F)(F)F)n1)c1ccc(C(=O)N2CCCCC2)cc1 | > 32 | > 320 | 0.98 | 4.54 | 0.93 | 4.59 | 
17 | CCOC(=O)NC(=O)c1ccsc1NC(=O)c1nc2ccccc2s1 |  | 66 | 1.16 | 4.36 | 0.11 | 4.91 | Stability [9]: 79.8%
18 | CCOC(=O)NC(=O)c1ccsc1NC(=O)c1ccc(C(=O)N2CCCCC2)cc1 |  |  | 1.07 | 4.45 | 0.98 | 4.54 | MIC [5]: 0.055 µg/mL (≈ 0.128 µM); IC50 [6]: > 64 µg/mL
